Compound activity as filed in PubChem BioAssay.
Sampled rows, rich in hits. Any-hit rate of the full collection: about 1.9%.
M5 antag = CHRM5 antagonism in calcium assay; CHO-hM5 cells, Fluo-8 calcium fluorescence, ACh EC80; inhibition, % at 3 µM; P08912; hit rate 0.59% among 360,000;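 active means inhibition above a per-plate cutoff, the mean of that plate's test compounds plus 3 SD, cut at about 27% in these data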;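 further: 0% = acetylcholine EC80 with DMSO and 100% = DMSO without agonist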
M5 PAM = CHRM5 positive allosteric modulation; P08912; CHO-K1 hM5, Fluo-8 calcium, ACh EC20 PAM; 0% = ACh EC20, 100% = ACh EC100; activation, % at 3 µM; hit rate 0.3% among 360,000; AID 624038;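 active means activation above the run cutoff, the mean activation of all test compounds plus 3 SD, cut at about 18% in these data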
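Measured by: Fluo-8 calcium fluorescence; material: human M5 receptor in CHO-K1 cells; schedule: Post-acetylcholine fluorescence recording 140 s; benchmarks: low control EC20 acetylcholine (0%), high control EC100 acetylcholine (100%); read-out: Max/basal fluorescence ratio as % of EC20–EC100 ACh window; compound: single dose, 3 µM nominal final test concentration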
M4 ag = CHRM4 agonism in calcium assay | P08173 | CHO-K1 hM4/Gqi5, Fluo-8 calcium fluorescence; vehicle 0%, full acetylcholine response 100% | hit rate 0.14% among 360,000 | AID 624127 | activation, % at 3 µM;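 active means activation above the run mean over all test wells plus 3 SD, cut at about 32% in these data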;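 further: peak over basal fluorescence ratio per well then scaled between controls; 0% = DMSO wells and 100% = acetylcholine at EC100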
Target sequence (P08173 whole entry, looked up): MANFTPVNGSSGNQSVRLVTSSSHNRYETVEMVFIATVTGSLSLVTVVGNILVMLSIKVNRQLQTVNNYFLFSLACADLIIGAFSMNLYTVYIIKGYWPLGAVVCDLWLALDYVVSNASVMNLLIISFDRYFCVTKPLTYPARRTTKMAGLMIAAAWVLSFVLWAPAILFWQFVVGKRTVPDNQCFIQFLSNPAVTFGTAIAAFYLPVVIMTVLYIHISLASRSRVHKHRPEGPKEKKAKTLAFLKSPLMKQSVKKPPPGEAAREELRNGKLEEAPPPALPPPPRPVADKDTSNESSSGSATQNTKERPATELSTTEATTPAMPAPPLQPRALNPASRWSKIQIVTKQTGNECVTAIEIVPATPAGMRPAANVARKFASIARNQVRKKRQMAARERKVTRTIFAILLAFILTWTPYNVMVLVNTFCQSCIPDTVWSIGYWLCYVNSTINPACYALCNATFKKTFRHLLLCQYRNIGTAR
CHRM5 agonist = CHRM5 agonism in calcium assay; P08912; hit rate 0.19% among 360,000; AID 624037; CHO-K1 hM5 cells, Fluo-8 calcium fluorescence; 0% DMSO wells, 100% maximal acetylcholine response; activation, % at 3 µM;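 active means activation above the run's mean over test compounds plus 3 SD, cut at about 23% in these data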;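 further: signal is peak over basal fluorescence ratio across the kinetic read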
M4 PAM = CHRM4 positive allosteric modulation | CHO-K1 hM4/Gqi5, Fluo-8 calcium fluorescence, ACh EC20; 0% = ACh EC20, 100% = maximal ACh | activation, % at 3 µM | hit rate 0.4% among 360,000 | AID 624126;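 active means activation above its plate's cutoff, the mean activation of sample wells plus 3 SD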
CHRM4 antagonist = antagonists of human muscarinic M4 receptor (CHRM4); inhibition, % at 3 µM; CHO-hM4 cells, ACh EC80, Fluo-8 calcium fluorescence; AID 624125; P08173; hit rate 0.73% among 360,000;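 active means inhibition above its plate's cutoff, the mean inhibition of sample wells plus 3 SD, cut at about 27% in these data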;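 further: 0% = acetylcholine EC80 with DMSO and 100% = DMSO without agonist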
* hit, by the source's call.

SMILES	M5 antag	M5 PAM	M4 ag	CHRM5 agonist	M4 PAM	CHRM4 antagonist
O=C1N/C(=N\S(=O)(=O)Cc2ccccc2)S/C1=C/c1cc([N+](=O)[O-])ccc1O	40*	-38	50*	89*	-41	19
CC(C)CN(CC(C)C)c1nc(N)c(C#N)c(CC#N)c1C#N	-6	5	-3	-5	28*	-8
CCN=C(NCC)SC1CC(=O)N(c2cccc(OC)c2)C1=O (stereo unspecified)	25	-20	17	5	-14	27*
CCOC(=O)[C@]12CCC=C1N(Cc1ccccc1)C(=O)[C@H](CC(=O)NCc1ccc(OC)c(OC)c1)C2	1	1	0	0	0	5
Cc1ccc(-c2nn(-c3ccccc3)cc2C(=O)Nc2cccc(S(=O)(=O)NC3=NCCC3)c2)cc1	11	-8	6	0	-3	4
COc1ccc(C(=O)NCc2c(C)nn(Cc3ccccc3)c2C)cc1S(=O)(=O)N1CCOCC1	1	-1	1	-5	-3	4
CC1CN(C(=O)CSc2nnc(-c3ccccc3)o2)CC(C)O1 (stereo unspecified)	-3	22*	1	-2	17	-10
O=C1NC[C@@H](Cc2cccc3ccccc23)N(CC2CCCCC2)C1=O	-17	22*	1	2	7	-1
Cc1cccc(CSc2nncc(=O)[nH]2)c1	-5	-4	1	1	15*	-14
CCOC(=O)N1CCN(c2ncnc3c2cnn3-c2ccc(OC)cc2)CC1	-9	0	3	5	28*	-10
N#Cc1c(N)c(C#N)c(-c2ccc3c(c2)OCO3)c2c1CCCC2	-18	23*	0	-3	39*	1
CCS(=O)(=O)c1ccc(O)c(NC(=O)CC2(CC(=O)O)CCCC2)c1	-15	19*	1	7	10	-10
c1ccc(Cn2nnc3c(N4CCCC4)ncnc32)cc1	5	6	4	4	21*	-6
Cc1ccc(-c2nc3sc4c(c3c(=O)n2N)CC(C)(C)OC4)cc1	-1	3	0	0	6	-1
Cc1cccc(C)c1-n1c(C)cc(/C=N\Nc2ccc([N+](=O)[O-])cn2)c1C	13	-20	1	-6	-17	35*
Cc1ccc(NC(=O)CN(C)C(=O)c2ccc(NS(=O)(=O)c3cccc([N+](=O)[O-])c3)cc2)cc1	1	3	0	-3	0	8
COc1ccc(Cc2c(-c3ccc(F)cc3)nc3cc(C)c(Br)c(C)n23)c(C)c1	5	-7	1	0	9	-23
CCCNC(=O)CSc1nc2[nH]ncc2c(=O)[nH]1	-8	-5	0	-1	-1	-2
CCC(C)NC(=O)C1CCC(CNS(=O)(=O)c2ccc3c(c2)N(C(C)=O)CCO3)CC1 (stereo unspecified)	11	-1	0	-2	0	-8
Cc1ccc(S(C)(=O)=O)cc1C(=O)OCC(=O)N1CCCC1=O	2	0	1	3	3	15
O=C(CCCc1nc(-c2ccc(Cl)cc2)no1)NC1CCCC1	5	-12	11	4	-1	7
CCCCCCC(=O)NNC(=O)CC(=O)Nc1ccccc1C(=O)O	6	1	0	3	46*	0
CC(C)Cn1c(NCCN(C)C)nc2c1c(=O)[nH]c(=O)n2C	4	-2	0	-1	6	0
CCC(=O)N(CC)c1nc(-c2ccc(OC)cc2)cs1	8	-7	59*	4	-22	9
CC(C)N(C)C(=O)c1ccc(OC2CCN(CCc3ccccc3)CC2)cc1	3	-4	2	-18	-30	6
SMILES	M5 antag	M5 PAM	M4 ag	CHRM5 agonist	M4 PAM	CHRM4 antagonist
COc1ccc(-c2ccc(C(=O)Nc3cccc(NS(C)(=O)=O)c3)c3occc23)c(C)c1	15	-15	7	-1	-8	31*
Cc1cc(-c2ccccc2)[nH]c(=O)c1S(=O)(=O)c1ccc(Cl)cc1	4	-3	0	2	6	5
CN1CCN(S(=O)(=O)c2ccccc2)C(c2ccccc2)C1 (stereo unspecified)	9	5	0	-1	2	5
Nc1ncnc2c1ncn2C1CCCO1 (stereo unspecified)	10	-19	0	28*	-9	9
CC(C)COc1cccc(-c2cc(C(=O)Nc3ccon3)c3ccccc3n2)c1	3	-3	2	-1	2	10
Cc1ccc(O)c(NC(=O)c2cc(-c3ccccc3Cl)on2)c1	28*	-9	0	-8	-6	4
Cn1nc(C(C)(C)C)c([N+](=O)[O-])c1C(=O)NC(C)(C)C	5	4	1	1	32*	1
COc1cc2nc(C3CCC3)nc(N3CCN(c4ccccc4OC)CC3)c2cc1OC	14	-19	1	-6	-40	43*
N#C/C(=C\c1ccc(O)cc1)c1nc2ccccc2o1	10	-9	9	10	-11	14
O=C1CSC(c2ccccn2)N1c1ccccc1 (stereo unspecified)	1	3	1	-1	10	0
CN(C)CC(=O)N[C@@H]1C=C[C@@H](CC(=O)NCCN2CCCCC2)O[C@@H]1CO	-13	10	2	1	12	-19
CC1CCN(S(=O)(=O)c2cccc(C(=O)Oc3ccc([N+](=O)[O-])cc3)c2)CC1	3	5	2	4	30*	-11
CCN1CCCC1CNC(=O)c1ccc(Sc2ccccc2Cl)c([N+](=O)[O-])c1 (stereo unspecified)	7	-29	4	-14	-26	97*
COc1ccc(C2c3c(ncn(CCCO)c3=N)Oc3ccc4ccccc4c32)cc1 (stereo unspecified)	7	-10	19	-4	-9	0
O=C(NC1CCCC1)C(C1CC1)n1c(C2CC2)nc2ccccc21 (stereo unspecified)	0	3	1	0	23*	-13
O=C1CSC(c2ccccc2F)N1c1ccccc1 (stereo unspecified)	-3	-7	37*	-6	6	-7
CCOC(=O)C1CCCN(C(=S)Nc2ccc(F)cc2)C1 (stereo unspecified)	-3	-12	7	23	2	-3
CCCCCCC1NC(C(=O)O)CS1 (stereo unspecified)	-4	6	0	-9	18*	-5
Cc1ccc(/C=N/N2CCN(Cc3ccc(Cl)cc3)CC2)o1	6	-3	5	-2	-2	31*
O=C(NCc1ccccn1)C(=O)N/N=C/c1ccccc1O	-3	4	-1	-4	-8	47*
CC(=O)c1ccc(NC(=O)CN2CCN(CC(=O)Nc3ccc(C(C)=O)cc3)CC2)cc1	21	27*	1	1	-1	-10
Cc1cc(NC(=O)c2cc3ccccc3o2)ccc1NC(=O)c1ccccc1	6	-5	10	-3	-5	-8
CC(=O)c1ccc(N2CCN(S(=O)(=O)c3ccc4c(c3)CCC(=O)N4)CC2)cc1	4	-3	7	3	0	-4
